Results from ChEMBL document CHEMBL2331221, “Potent elastase inhibitors from cyanobacteria: structural basis and mechanisms mediating cytoprotective and anti-inflammatory effects in bronchial epithelial cells” (J Med Chem, 2013).
Activity calls are given as the source filed them.

Tests used:
[1] = molecular target: Dipeptidyl peptidase 8 (Homo sapiens) (UniProt Q6V1X1); test: Inhibition of DPP8 (unknown origin) using H-GP-AMC substrate assessed as residual activity at 10 uM incubated for 15 mins prior to substrate addition measured for 2 hrs
Procedure, shortened: (§1)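 Protease panel screen: enzyme and test inhibitor preincubated 15 min in the enzyme's reaction buffer, then substrate added. Reaction followed for 2 h, and activity was taken from the initial linear portion of the progress-curve slope. Enzyme, substrate, buffer and detection conditions for each target are given only in the paper's supporting table.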

[2] = Inhibition of Thrombin alpha (unknown origin) using H-D-CHA -Ala-Arg-AMC.2AcOH substrate incubated for 15 mins prior to substrate addition measured for 2 hrs; set-up: species or system Homo sapiens
Procedure, shortened: (§2)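 Protease panel screen: enzyme and inhibitor preincubated 15 min in reaction buffer, then substrate added; reaction followed for 2 h and the initial linear part of the progress curve used for activity. Enzyme, substrate, buffer and detection details are given only in a supporting table.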

[3] = Inhibition of Hepatitis C virus NS3/4A protease using Anaspec EnzoLyte substrate incubated for 15 mins prior to substrate addition measured for 2 hrs; set-up: species or system Hepacivirus hominis; procedure, shortened: as §1
[4] = Inhibition of human pancreatic chymotrypsin assessed as proteolysis using N-succinyl-Ala-Ala-Pro-Phe-p-nitroanilide substrate incubated for 30 mins prior to substrate addition
[5] = Inhibition of Proteinase K (unknown origin) using H-D-CHA -Ala-Arg-AMC.2AcOH substrate incubated for 15 mins prior to substrate addition measured for 2 hrs; set-up: species or system Homo sapiens; procedure, shortened: as §2
[6] = molecular target: Coagulation factor X (Homo sapiens) (UniProt P00742); test: Inhibition of Factor-10a (unknown origin) using CH3SO2-D-CHA-Gly-Arg-AMC-AcOH substrate assessed as residual activity at 10 uM incubated for 15 mins prior to substrate addition measured for 2 hrs; procedure, shortened: as §1
[7] = molecular target: Dipeptidyl peptidase 1 (Homo sapiens) (UniProt P53634); test: Inhibition of Cathepsin C (unknown origin) using Z-FR-AMC substrate assessed as residual activity at 10 uM incubated for 15 mins prior to substrate addition measured for 2 hrs; procedure, shortened: as §1
Chymase (Homo sapiens) = Chymase (Homo sapiens) (UniProt P23946); test: Inhibition of Chymase (unknown origin) using Suc-AAPF-AMC substrate assessed as residual activity at 10 uM incubated for 15 mins prior to substrate addition measured for 2 hrs; procedure, shortened: as §1
[8] = molecular target: Kallikrein-8 (Homo sapiens) (UniProt O60259); test: Inhibition of Kallikrein-8 (unknown origin) using VPR-AMC substrate assessed as residual activity at 10 uM incubated for 15 mins prior to substrate addition measured for 2 hrs; procedure, shortened: as §1
Chymase = Chymase (Homo sapiens, UniProt P23946); test: Inhibition of Chymase (unknown origin) using Suc-AAPF-AMC substrate incubated for 15 mins prior to substrate addition measured for 2 hrs; procedure, shortened: as §1
[9] = molecular target: T1, Neutrophil elastase (Homo sapiens) (UniProt P08246); settings: BEAS2B, 10 uM
T1 sequence (whole entry): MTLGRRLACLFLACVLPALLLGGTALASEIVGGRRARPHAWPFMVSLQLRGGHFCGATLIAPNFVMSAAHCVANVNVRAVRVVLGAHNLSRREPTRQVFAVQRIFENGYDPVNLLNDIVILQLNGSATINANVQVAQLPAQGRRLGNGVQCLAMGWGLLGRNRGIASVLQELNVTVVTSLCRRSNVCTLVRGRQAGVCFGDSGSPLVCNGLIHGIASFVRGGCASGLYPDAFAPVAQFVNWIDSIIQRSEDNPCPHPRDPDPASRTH

[10] = molecular target: Stromelysin-3 (Homo sapiens) (UniProt P24347); test: Inhibition of MMP11 (unknown origin) using (5-FAM/QXLTM) FRET peptide substrate assessed as residual activity at 10 uM incubated for 15 mins prior to substrate addition measured for 2 hrs; procedure, shortened: as §1
[11] = molecular target: T1, Neutrophil elastase (Homo sapiens); settings: 10 uM
Tryptase gamma = Tryptase gamma (Homo sapiens, UniProt Q9NRR2); test: Inhibition of Tryptase gamma1 (unknown origin) using Z-GPR-AMC substrate incubated for 15 mins prior to substrate addition measured for 2 hrs; procedure, shortened: as §2
[12] = molecular target: Tissue-type plasminogen activator (Homo sapiens) (UniProt P00750); test: Inhibition of tPA (unknown origin) using Z-GPR-AMC substrate assessed as residual activity at 10 uM incubated for 15 mins prior to substrate addition measured for 2 hrs; procedure, shortened: as §2
Cathepsin G = Cathepsin G (Homo sapiens, UniProt P08311); test: Inhibition of Cathepsin G (unknown origin) using Suc-AAPF-AMC substrate incubated for 15 mins prior to substrate addition measured for 2 hrs; procedure, shortened: as §1
[13] = molecular target: Granzyme B (Homo sapiens) (UniProt P10144); test: Inhibition of Granzyme B (unknown origin) using Ac-IEPD-AMC substrate assessed as residual activity at 10 uM incubated for 15 mins prior to substrate addition measured for 2 hrs; procedure, shortened: as §1
[14] = molecular target: Kallikrein-1 (Homo sapiens) (UniProt P06870); test: Inhibition of Kallikrein-1 (unknown origin) using Z-GPR-AMC substrate assessed as residual activity at 10 uM incubated for 15 mins prior to substrate addition measured for 2 hrs; procedure, shortened: as §1
[15] = molecular target: Macrophage metalloelastase (Homo sapiens) (UniProt P39900); test: Inhibition of MMP12 (unknown origin) using (5-FAM/QXLTM) FRET peptide substrate assessed as residual activity at 10 uM incubated for 15 mins prior to substrate addition measured for 2 hrs; procedure, shortened: as §1
[16] = molecular target: Tryptase beta-2 (Homo sapiens) (UniProt P20231); test: Inhibition of Tryptase beta2 (unknown origin) using Z-GPR-AMC substrate assessed as residual activity at 10 uM incubated for 15 mins prior to substrate addition measured for 2 hrs
[17] = molecular target: Dipeptidyl peptidase 4 (Homo sapiens) (UniProt P27487); test: Inhibition of DPP4 (unknown origin) using H-GP-AMC substrate assessed as residual activity at 10 uM incubated for 15 mins prior to substrate addition measured for 2 hrs; procedure, shortened: as §1
Kallikrein-5 = Kallikrein-5 (Homo sapiens, UniProt Q9Y337); test: Inhibition of Kallikrein-5 (unknown origin) using Z-VVR-AMC substrate incubated for 15 mins prior to substrate addition measured for 2 hrs; procedure, shortened: as §1
[18] = molecular target: Matrix metalloproteinase-9 (Homo sapiens) (UniProt P14780); test: Inhibition of MMP9 (unknown origin) using (5-FAM/QXLTM) FRET peptide substrate assessed as residual activity at 10 uM incubated for 15 mins prior to substrate addition measured for 2 hrs; procedure, shortened: as §2
[19] = molecular target: Disintegrin and metalloproteinase domain-containing protein 10 (Homo sapiens) (UniProt O14672); test: Inhibition of ADAM10 (unknown origin) using MCA-PLAQAV-Dpa-RSSSR-[…] substrate assessed as residual activity at 10 uM incubated for 15 mins prior to substrate addition measured for 2 hrs; procedure, shortened: as §1
[20] = molecular target: Kallikrein-13 (Homo sapiens) (UniProt Q9UKR3); test: Inhibition of Kallikrein-13 (unknown origin) using VPR-AMC substrate assessed as residual activity at 10 uM incubated for 15 mins prior to substrate addition measured for 2 hrs; procedure, shortened: as §1
[21] = molecular target: T1, Neutrophil elastase (Homo sapiens); settings: 10 uM; remark: listed apart in the source
[22] = molecular target: Cathepsin B (Homo sapiens) (UniProt P07858); test: Inhibition of Cathepsin B (unknown origin) using Z-FR-AMC substrate assessed as residual activity at 10 uM incubated for 15 mins prior to substrate addition measured for 2 hrs; procedure, shortened: as §1

Kallikrein-13 (Homo sapiens), sequence (Q9UKR3 whole entry): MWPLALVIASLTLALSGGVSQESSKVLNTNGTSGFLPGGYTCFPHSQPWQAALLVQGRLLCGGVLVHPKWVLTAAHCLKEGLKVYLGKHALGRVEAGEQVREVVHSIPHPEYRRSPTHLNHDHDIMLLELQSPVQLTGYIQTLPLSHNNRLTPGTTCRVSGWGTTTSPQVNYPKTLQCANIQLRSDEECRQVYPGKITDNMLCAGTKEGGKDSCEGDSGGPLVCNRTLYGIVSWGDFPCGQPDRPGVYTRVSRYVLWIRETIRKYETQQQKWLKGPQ
Dipeptidyl peptidase 1 (Homo sapiens), sequence (P53634 25-134 limits assumed): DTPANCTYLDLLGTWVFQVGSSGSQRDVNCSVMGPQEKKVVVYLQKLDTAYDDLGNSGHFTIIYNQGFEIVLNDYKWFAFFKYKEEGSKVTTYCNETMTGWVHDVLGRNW
Dipeptidyl peptidase 1 (Homo sapiens), sequence (P53634 231-394 limits assumed): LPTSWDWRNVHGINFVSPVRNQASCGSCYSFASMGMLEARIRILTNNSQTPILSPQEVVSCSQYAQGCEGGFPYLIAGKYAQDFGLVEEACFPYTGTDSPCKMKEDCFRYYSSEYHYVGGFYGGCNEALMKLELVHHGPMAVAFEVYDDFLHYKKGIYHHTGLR
Dipeptidyl peptidase 1 (Homo sapiens), sequence (P53634 395-463 limits assumed): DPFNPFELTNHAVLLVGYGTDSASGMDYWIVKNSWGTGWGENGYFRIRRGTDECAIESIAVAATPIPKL
Kallikrein-1 (Homo sapiens), sequence (P06870 25-262 limits assumed): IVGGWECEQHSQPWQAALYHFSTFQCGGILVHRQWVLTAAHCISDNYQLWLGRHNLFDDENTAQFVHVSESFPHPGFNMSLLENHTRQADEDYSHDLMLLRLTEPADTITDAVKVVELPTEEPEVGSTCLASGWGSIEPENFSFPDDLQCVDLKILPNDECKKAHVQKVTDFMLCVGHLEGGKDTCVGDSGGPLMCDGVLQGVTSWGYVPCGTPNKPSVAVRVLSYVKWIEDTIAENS
Coagulation factor X (Homo sapiens), sequence (P00742 41-179 limits assumed): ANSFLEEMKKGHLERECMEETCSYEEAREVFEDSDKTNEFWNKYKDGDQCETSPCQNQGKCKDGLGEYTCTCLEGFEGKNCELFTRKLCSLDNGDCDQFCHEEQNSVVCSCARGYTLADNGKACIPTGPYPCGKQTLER
Coagulation factor X (Homo sapiens), sequence (P00742 235-488 limits assumed): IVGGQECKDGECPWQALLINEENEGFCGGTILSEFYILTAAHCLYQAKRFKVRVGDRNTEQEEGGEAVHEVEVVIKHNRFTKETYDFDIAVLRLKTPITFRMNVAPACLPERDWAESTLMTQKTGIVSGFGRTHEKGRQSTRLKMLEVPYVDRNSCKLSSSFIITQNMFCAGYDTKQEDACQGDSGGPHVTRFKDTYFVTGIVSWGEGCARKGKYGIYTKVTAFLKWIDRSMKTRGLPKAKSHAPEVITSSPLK
Cathepsin G, sequence (P08311 whole entry): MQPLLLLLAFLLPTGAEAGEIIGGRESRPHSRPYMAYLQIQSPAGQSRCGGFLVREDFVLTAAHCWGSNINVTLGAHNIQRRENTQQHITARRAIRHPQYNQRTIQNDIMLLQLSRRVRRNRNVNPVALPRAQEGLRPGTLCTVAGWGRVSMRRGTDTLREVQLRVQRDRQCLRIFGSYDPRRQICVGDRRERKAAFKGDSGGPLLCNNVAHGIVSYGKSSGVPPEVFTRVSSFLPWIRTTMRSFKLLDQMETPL
Kallikrein-8 (Homo sapiens), sequence (O60259 whole entry): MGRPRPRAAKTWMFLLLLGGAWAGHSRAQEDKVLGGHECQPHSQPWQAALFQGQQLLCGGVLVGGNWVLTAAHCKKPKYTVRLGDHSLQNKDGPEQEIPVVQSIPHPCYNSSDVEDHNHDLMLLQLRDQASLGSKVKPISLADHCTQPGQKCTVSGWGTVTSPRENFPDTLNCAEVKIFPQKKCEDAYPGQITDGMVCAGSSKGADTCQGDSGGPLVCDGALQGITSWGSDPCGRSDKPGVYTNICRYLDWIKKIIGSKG
Granzyme B (Homo sapiens), sequence (P10144 whole entry): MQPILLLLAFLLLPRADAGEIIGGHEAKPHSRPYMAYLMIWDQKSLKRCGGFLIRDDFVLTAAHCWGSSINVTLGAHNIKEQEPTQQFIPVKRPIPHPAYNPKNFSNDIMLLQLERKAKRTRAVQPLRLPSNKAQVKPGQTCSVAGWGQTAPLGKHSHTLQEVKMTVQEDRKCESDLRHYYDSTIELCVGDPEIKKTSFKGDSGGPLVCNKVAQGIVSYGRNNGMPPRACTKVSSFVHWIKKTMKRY
Matrix metalloproteinase-9 (Homo sapiens), sequence (P14780 whole entry, the tested form may be a part): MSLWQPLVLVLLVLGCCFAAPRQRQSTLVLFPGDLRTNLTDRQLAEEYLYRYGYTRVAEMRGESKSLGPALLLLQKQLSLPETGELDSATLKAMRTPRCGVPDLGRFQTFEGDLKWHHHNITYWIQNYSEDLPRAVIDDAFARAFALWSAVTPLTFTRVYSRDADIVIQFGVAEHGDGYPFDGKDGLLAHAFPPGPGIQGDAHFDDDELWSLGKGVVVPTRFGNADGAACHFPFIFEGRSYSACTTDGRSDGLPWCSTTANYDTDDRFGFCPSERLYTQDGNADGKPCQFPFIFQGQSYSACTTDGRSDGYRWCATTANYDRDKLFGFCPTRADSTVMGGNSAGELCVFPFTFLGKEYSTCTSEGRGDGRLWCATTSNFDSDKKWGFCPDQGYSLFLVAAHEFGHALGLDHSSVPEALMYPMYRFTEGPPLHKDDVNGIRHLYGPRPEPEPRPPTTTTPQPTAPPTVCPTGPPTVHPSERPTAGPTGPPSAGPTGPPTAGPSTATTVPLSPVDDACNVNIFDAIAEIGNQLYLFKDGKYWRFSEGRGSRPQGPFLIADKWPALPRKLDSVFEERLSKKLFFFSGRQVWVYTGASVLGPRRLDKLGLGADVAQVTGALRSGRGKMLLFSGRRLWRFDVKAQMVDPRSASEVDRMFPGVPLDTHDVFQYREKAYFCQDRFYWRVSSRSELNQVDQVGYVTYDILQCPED
Tissue-type plasminogen activator (Homo sapiens), sequence (P00750 36-562 limits assumed): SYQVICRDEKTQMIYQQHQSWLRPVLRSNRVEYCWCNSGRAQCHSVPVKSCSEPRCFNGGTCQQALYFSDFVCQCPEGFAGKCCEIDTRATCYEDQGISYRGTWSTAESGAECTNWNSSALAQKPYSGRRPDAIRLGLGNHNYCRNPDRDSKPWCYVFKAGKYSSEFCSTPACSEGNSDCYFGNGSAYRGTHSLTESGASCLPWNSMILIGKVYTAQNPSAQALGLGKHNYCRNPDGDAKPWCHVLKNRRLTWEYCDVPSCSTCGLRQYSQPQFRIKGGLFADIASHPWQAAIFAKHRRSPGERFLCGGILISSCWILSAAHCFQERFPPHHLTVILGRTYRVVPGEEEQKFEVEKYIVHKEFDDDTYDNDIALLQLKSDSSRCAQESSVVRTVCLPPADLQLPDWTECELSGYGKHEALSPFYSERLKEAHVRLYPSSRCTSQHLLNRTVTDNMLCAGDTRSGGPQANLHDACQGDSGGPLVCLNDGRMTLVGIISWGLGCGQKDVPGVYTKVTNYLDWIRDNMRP
Macrophage metalloelastase (Homo sapiens), sequence (P39900 106-470 limits assumed): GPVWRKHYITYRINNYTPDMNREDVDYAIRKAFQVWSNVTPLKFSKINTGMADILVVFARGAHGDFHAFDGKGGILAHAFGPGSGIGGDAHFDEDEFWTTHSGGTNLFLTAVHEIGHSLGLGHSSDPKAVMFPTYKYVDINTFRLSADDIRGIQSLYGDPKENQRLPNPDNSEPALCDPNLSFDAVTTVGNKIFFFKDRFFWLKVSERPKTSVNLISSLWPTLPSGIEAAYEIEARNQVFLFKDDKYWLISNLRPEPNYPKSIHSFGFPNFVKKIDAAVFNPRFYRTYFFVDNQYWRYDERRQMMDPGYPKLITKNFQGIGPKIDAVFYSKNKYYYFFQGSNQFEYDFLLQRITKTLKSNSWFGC
Dipeptidyl peptidase 4 (Homo sapiens), sequence (P27487 whole entry, looked up): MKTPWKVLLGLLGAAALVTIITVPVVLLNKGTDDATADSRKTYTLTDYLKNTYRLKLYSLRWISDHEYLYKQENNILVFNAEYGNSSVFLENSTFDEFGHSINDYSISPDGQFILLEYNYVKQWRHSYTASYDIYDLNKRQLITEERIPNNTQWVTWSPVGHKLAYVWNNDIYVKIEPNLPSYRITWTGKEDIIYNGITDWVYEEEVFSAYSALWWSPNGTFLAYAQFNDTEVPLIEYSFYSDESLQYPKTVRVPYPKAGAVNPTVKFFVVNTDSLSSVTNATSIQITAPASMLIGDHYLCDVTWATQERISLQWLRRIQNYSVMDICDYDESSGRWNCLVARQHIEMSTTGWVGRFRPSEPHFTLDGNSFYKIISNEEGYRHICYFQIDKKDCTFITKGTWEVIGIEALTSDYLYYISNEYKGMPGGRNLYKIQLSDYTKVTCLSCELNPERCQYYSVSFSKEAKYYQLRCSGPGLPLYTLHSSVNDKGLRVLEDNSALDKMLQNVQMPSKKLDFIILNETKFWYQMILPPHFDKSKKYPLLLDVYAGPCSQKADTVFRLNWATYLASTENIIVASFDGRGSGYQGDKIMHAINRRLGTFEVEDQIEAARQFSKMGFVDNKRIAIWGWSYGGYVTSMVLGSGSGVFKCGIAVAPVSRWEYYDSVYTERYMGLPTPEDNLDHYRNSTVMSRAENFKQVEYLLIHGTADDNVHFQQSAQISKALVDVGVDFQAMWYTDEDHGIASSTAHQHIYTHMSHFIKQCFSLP
Chymase (Homo sapiens), sequence (P23946 whole entry): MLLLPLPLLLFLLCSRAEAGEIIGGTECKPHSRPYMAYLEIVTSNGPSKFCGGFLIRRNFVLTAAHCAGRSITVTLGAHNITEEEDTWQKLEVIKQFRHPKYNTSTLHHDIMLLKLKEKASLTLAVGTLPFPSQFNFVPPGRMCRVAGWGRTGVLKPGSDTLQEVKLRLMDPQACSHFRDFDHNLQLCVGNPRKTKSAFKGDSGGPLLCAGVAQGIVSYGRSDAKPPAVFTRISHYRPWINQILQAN
Chymase, sequence (P23946 whole entry): as above

C/C=C1\NC(=O)[C@@H](NC(=O)[C@@H](NC(=O)[C@@H](COS(=O)(=O)[O-])OC)C(C)C)[C@@H](C)OC(=O)[C@H]([C@H](C)CC)NC(=O)[C@H](Cc2ccccc2)N(C)C(=O)[C@H](Cc2ccccc2)N2C(=O)[C@H](CC[C@H]2O)NC1=O.[Na+] [Symplostatin 5]
50%: Activity [7] | Activity [8]
100%: Activity [1] | Activity [6] | Activity (Chymase (Homo sapiens)) | Activity [10] | Activity [12] | Activity [13] | Activity [14] | Activity [15] | Activity [16] | Activity [17] | Activity [18] | Activity [19] | Activity [20] | Activity [22]
> 5: pIC50 [2] | pIC50 [3]
> 10 µM: IC50 [4]
< 10 µM: IC50 (Chymase) | IC50 (Tryptase gamma) | IC50 (Cathepsin G) | IC50 (Kallikrein-5)
active: inhibition [9] | inhibition [11] | inhibition [21]
< 5: pIC50 [5]
